According to ChEMBL document CHEMBL3425443, “Improved angiostatic activity of dasatinib by modulation with hydrophobic chains” (ACS Med Chem Lett, 2015):

Columns and labels:
HEK293 = experiment: Cytotoxicity against human HEK293 cells after 72 hrs by MTT assay; assay type: cell-based; settings: HEK293, 72 h
How it was run: (§1)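 Proliferation inhibition measured in human A2780 ovarian carcinoma, ECRF24 immortalized endothelial and HEK-293 embryonic kidney cells; IC50 values in μM reported as means ± SD.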

[1] = Cytotoxicity against human ECRF24 cells after 72 hrs by MTT assay; assay type: functional, cell-based; settings: ECRF24, 72 h; how it was run: as §1
A2780 = experiment: Cytotoxicity against human A2780 cells after 72 hrs by MTT assay; assay type: functional, cell-based; settings: A2780, 72 h; how it was run: as §1
[2] = Selectivity index, ratio of cytotoxic IC50 for HEK293 cells to antiangiogenic activity in chicken embryo chorioallantoic membrane model
ECRF24 = experiment: Angiostatic activity in human ECRF24 cells assessed as inhibition of cell migration after 7 hrs by laser scanner cytometry based wound closure assay; assay type: functional
How it was run: (§2)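 ECRF24 endothelial monolayers wounded, then incubated 7 h with compound across a concentration range; wound closure quantified to give migration inhibition. Error bars are standard error of the mean; significance set at p < 0.05 and p < 0.01.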

Chorioallantoic membrane = experiment: Antiangiogenic activity in chicken embryo chorioallantoic membrane model assessed as inhibition of vasculature formation at 20 uM, iv dosed for 3 consecutive days by FITC-dextran fluorescence angiography; assay type: functional, Gallus gallus
[3] = Angiostatic activity in human ECRF24 cells assessed as inhibition of cell migration at 50 uM after 7 hrs by laser scanner cytometry based wound closure assay; assay type: functional; settings: ECRF24, 7 h; how it was run: as §2

Structure (SMILES)	IC50 (HEK293) [µM]	IC50 [1] [µM]	IC50 (A2780) [µM]	Selectivity Index [2]	inhibition (ECRF24)	inhibition (INH) (Chorioallantoic membrane) [%]	inhibition at 50 µM [3] [%]
CCCCCCCCCCCCOC(=O)CCC(=O)OCCN1CCN(c2cc(Nc3ncc(C(=O)Nc4c(C)cccc4Cl)s3)nc(C)n2)CC1	> 500	27	45	–	–	–	–
CCCCCCCCCCCCCCCCCCOC(=O)CCCC(=O)OCCN1CCN(c2cc(Nc3ncc(C(=O)Nc4c(C)cccc4Cl)s3)nc(C)n2)CC1	> 500	101	125	–	–	–	–
CCCCCCCCOC(=O)CCC(=O)OCCN1CCN(c2cc(Nc3ncc(C(=O)Nc4c(C)cccc4Cl)s3)nc(C)n2)CC1	52	7.8	10.6	–	–	–	–
CCCCCCCCOC(=O)CCCC(=O)OCCN1CCN(c2cc(Nc3ncc(C(=O)Nc4c(C)cccc4Cl)s3)nc(C)n2)CC1	18	18	12	–	–	–	–
Cc1nc(Nc2ncc(C(=O)Nc3c(C)cccc3Cl)s2)cc(N2CCN(CCOC(=O)CCCC(=O)OCCC(F)(F)C(F)(F)C(F)(F)C(F)(F)C(F)(F)C(F)(F)F)CC2)n1	> 500	> 500	28.3	–	–	–	–
Cc1nc(Nc2ncc(C(=O)Nc3c(C)cccc3Cl)s2)cc(N2CCN(CCOC(=O)CCC(=O)OCCC(F)(F)C(F)(F)C(F)(F)C(F)(F)C(F)(F)C(F)(F)C(F)(F)C(F)(F)F)CC2)n1	> 500	96	118	–	–	–	–
CCCCCCCCCCCCCCCCCCOC(=O)CCC(=O)OCCN1CCN(c2cc(Nc3ncc(C(=O)Nc4c(C)cccc4Cl)s3)nc(C)n2)CC1	> 500	105	108	–	–	–	–
Cc1nc(Nc2ncc(C(=O)Nc3c(C)cccc3Cl)s2)cc(N2CCN(CCOC(=O)CCC(=O)OCCC(F)(F)C(F)(F)C(F)(F)C(F)(F)C(F)(F)C(F)(F)F)CC2)n1	58	122	130	–	–	–	–
Cc1nc(Nc2ncc(C(=O)Nc3c(C)cccc3Cl)s2)cc(N2CCN(CCOC(=O)CCCC(=O)OCCC(F)(F)C(F)(F)C(F)(F)C(F)(F)C(F)(F)C(F)(F)C(F)(F)C(F)(F)F)CC2)n1	> 500	57	121	25	Dose-dependent effect	45	15
CCCCCCCCCCOC(=O)CCC(=O)OCCN1CCN(c2cc(Nc3ncc(C(=O)Nc4c(C)cccc4Cl)s3)nc(C)n2)CC1	46	30	22.5	–	–	–	–
Cc1nc(Nc2ncc(C(=O)Nc3c(C)cccc3Cl)s2)cc(N2CCN(CCO)CC2)n1.O [DASATINIB]	14.3	5.7	8.7	–	Dose-dependent effect	8	65
CCCCCCCCCCOC(=O)CCCC(=O)OCCN1CCN(c2cc(Nc3ncc(C(=O)Nc4c(C)cccc4Cl)s3)nc(C)n2)CC1	29	34	119	–	–	–	–
CCCCCCCCCCCCOC(=O)CCCC(=O)OCCN1CCN(c2cc(Nc3ncc(C(=O)Nc4c(C)cccc4Cl)s3)nc(C)n2)CC1	> 500	135	53	–	–	–	–
Cc1nc(Nc2ncc(C(=O)Nc3c(C)cccc3Cl)s2)cc(N2CCN(CCOC(=O)CCC(=O)OCCC(F)(F)C(F)(F)C(F)(F)C(F)(F)C(F)(F)C(F)(F)C(F)(F)C(F)(F)C(F)(F)C(F)(F)F)CC2)n1	> 500	24	90	–	–	18	–
Cc1nc(Nc2ncc(C(=O)Nc3c(C)cccc3Cl)s2)cc(N2CCN(CCOC(=O)CCCC(=O)OCCC(F)(F)C(F)(F)C(F)(F)C(F)(F)C(F)(F)C(F)(F)C(F)(F)C(F)(F)C(F)(F)C(F)(F)F)CC2)n1	> 500	102	> 500	–	–	–	–
